Where two headings read alike, the source gives them in different places.
Legend:
lung, HOP-62 [1] = assay: NCI-60 five-dose assay, HOP-62; format: cell-based; details: Homo sapiens, HOP-62, read-out: cytotoxicity GI50, lung, HOP-62
Outline: (§1)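 Run in the National Cancer Institute's NCI-60 human cancer cell panel. Test compounds were first screened in a one-dose assay at 10–5 M, reading growth percent relative to vehicle-treated control.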

colon, HCT-116 [2] = assay: NCI-60 five-dose assay, HCT-116; format: cell-based; details: Homo sapiens, HCT-116, read-out: cytotoxicity GI50, colon, HCT-116
Outline: as §1

melanoma, UACC-62 [3] = assay: NCI-60 five-dose assay, UACC-62; format: cell-based; details: Homo sapiens, UACC-62, read-out: cytotoxicity GI50, melanoma, UACC-62
Outline: as §1

ovarian, OVCAR-3 [4] = assay: NCI-60 five-dose assay, OVCAR-3; format: cell-based; details: Homo sapiens, OVCAR-3, read-out: cytotoxicity GI50, ovarian, OVCAR-3
Outline: as §1

renal, SN12C [5] = assay: NCI-60 five-dose assay, SN12C; format: cell-based; details: Homo sapiens, read-out: cytotoxicity GI50, renal, SN12C
Outline: as §1

prostate, DU-145 [6] = assay: NCI-60 five-dose assay, DU-145; format: cell-based; details: Homo sapiens, DU-145, read-out: cytotoxicity GI50, prostate, DU-145
Outline: as §1

breast, MCF7 [7] = assay: NCI-60 five-dose assay, MCF7; format: cell-based; details: Homo sapiens, MCF7, read-out: cytotoxicity GI50, breast, MCF7
Outline: as §1

recombinant Top1 [8] = target: T1, recombinant Top1 (Homo sapiens, UniProt P11387); parameters: key to the marks not given beside the values; details: score based on the activity of 1 μM camptothecin; cited from earlier work
T1 sequence (P11387 1-765): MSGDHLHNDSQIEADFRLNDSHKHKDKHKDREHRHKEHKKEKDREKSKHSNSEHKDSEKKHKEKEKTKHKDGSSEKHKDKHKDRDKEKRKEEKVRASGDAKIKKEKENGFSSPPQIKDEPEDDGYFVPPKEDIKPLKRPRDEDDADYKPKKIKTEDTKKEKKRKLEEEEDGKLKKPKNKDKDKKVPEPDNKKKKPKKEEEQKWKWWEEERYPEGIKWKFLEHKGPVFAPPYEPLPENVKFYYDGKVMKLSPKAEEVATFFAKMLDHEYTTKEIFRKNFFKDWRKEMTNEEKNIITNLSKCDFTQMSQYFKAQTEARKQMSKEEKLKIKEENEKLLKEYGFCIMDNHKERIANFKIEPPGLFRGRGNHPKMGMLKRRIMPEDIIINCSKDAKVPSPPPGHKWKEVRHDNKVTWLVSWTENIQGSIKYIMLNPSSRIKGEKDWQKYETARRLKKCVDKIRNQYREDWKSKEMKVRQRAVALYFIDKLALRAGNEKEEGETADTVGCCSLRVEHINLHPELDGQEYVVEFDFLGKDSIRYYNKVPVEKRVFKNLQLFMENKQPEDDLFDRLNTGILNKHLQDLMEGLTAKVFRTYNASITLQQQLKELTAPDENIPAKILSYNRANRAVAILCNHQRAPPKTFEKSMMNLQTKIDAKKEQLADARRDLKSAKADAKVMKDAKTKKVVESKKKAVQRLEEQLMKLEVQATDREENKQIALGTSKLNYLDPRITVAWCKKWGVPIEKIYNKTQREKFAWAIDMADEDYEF

lung, HOP-62 [9] = details: read-out: cytotoxicity GI50, lung, HOP-62; five-dose assay; cited from earlier work
colon, HCT-116 [10] = details: read-out: cytotoxicity GI50, colon, HCT-116; five-dose assay; cited from earlier work
CNS, SF-539 = details: read-out: cytotoxicity GI50, CNS, SF-539; five-dose assay; cited from earlier work
melanoma, UACC-62 [11] = details: read-out: cytotoxicity GI50, melanoma, UACC-62; five-dose assay; cited from earlier work
ovarian, OVCAR-3 [12] = details: read-out: cytotoxicity GI50, ovarian, OVCAR-3; five-dose assay; cited from earlier work
renal, SN12C [13] = details: read-out: cytotoxicity GI50, renal, SN12C; five-dose assay; cited from earlier work
prostate, DU-145 [14] = details: read-out: cytotoxicity GI50, prostate, DU-145; five-dose assay; cited from earlier work
breast, MCF7 [15] = details: read-out: cytotoxicity GI50, breast, MCF7; five-dose assay; cited from earlier work
[16] = test system: panel of 60 different human cancer cell lines; details: mean graph midpoint, five-dose assay; cited from earlier work
recombinant Top1 [17] = target: T1, recombinant Top1; assay: Top1-mediated DNA cleavage assay; format: biochemical; details: compound-induced DNA cleavage, score based on the activity of 1 μM camptothecin
∼60 cancer cell lines = assay: NCI-60 one-dose assay; format: cell-based; details: Homo sapiens, read-out: mean growth, %, 10 μM compound, one-dose assay, relative to vehicle-treated control
Outline: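 Single-dose screen at 10–5 M across the ~60 human cancer cell lines of the NCI-60 panel. Growth percent of treated cells was expressed relative to vehicle-treated controls and averaged over the panel.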

[18] = test system: panel of 60 different human cancer cell lines; assay: NCI-60 five-dose assay, mean graph midpoint; format: cell-based; details: mean graph midpoint of growth inhibition, five-dose assay 10^–8 to 10^–4 M

| Top1 cleavage (recombinant Top1 [17]) | Compound | GI50 (lung, HOP-62 [1]) | GI50 (colon, HCT-116 [2]) | GI50 (melanoma, UACC-62 [3]) | GI50 (ovarian, OVCAR-3 [4]) | GI50 (renal, SN12C [5]) | GI50 (prostate, DU-145 [6]) | GI50 (breast, MCF7 [7]) | Top1 cleavage (recombinant Top1 [8]) | GI50 (lung, HOP-62 [9]) | GI50 (colon, HCT-116 [10]) | GI50 (CNS, SF-539) | GI50 (melanoma, UACC-62 [11]) | GI50 (ovarian, OVCAR-3 [12]) | GI50 (renal, SN12C [13]) | GI50 (prostate, DU-145 [14]) | GI50 (breast, MCF7 [15]) | MGM [16] | activity at 10 µM (∼60 cancer cell lines) | MGM [18] |
| --- | --- | --- | --- | --- | --- | --- | --- | --- | --- | --- | --- | --- | --- | --- | --- | --- | --- | --- | --- | --- |
| – | CC[C@@]1(O)C(=O)OCc2c1cc1n(c2=O)Cc2cc3ccccc3nc2-1 [Compound 1, camptothecin, reference compound] | 10 nM | 30 nM | 10 nM | 220 nM | 20 nM | 10 nM | 10 nM | – | – | – | – | – | – | – | – | – | – | – | – |
| – | COc1cc2c3c(n(CCCN4CCOCC4)c(=O)c2cc1OC)-c1cc2c(cc1C3=O)OCO2 [Compound 4, 2,3-Dimethoxy-6-(3-morpholinopropyl)-5,6-dihydro-8,9-methylenedioxy-5,12-dioxoindeno[1,2-c]isoquinoline] | – | – | – | – | – | – | – | ++++ | 1780 nM | 1150 nM | 40 nM | 30 nM | 74100 nM | 813 nM | 155 nM | 370 nM | 4.64 ± 1.25 µM | – | – |
| ++++ | O=C1c2ccccc2-c2c1c1ccc([N+](=O)[O-])cc1c(=O)n2C[C@H](O)[C@@H](O)[C@@H](O)[C@H](O)CO [Compound 69, (2′S,3′R,4′S,5′R)-5,6-Dihydro-6-(2′,3′,4′,5′,6′-pentahydroxyhexyl)-3-nitro-5,11-dioxo-11H-indeno[1,2-c]isoquinoline] | – | 3390 nM | – | – | – | – | – | – | – | – | – | – | – | – | – | – | – | 51.5 to 73.2% | 7.94 µM |
| – | COc1cc2c3c(n(CCCn4ccnc4)c(=O)c2cc1OC)-c1cc2c(cc1C3=O)OCO2 [Compound 5, 6-(3-(1H-Imidazol-1-yl)propyl)-2,3-dimethoxy-5,6-dihydro-8,9-methylendioxy-5,12-dioxoindeno[1,2-c]isoquinoline] | – | – | – | – | – | – | – | ++++ | < 10 nM | < 10 nM | 37 nM | < 10 nM | 85 nM | < 10 nM | < 10 nM | – | 0.079 ± 0.023 µM | – | – |
